Bioassay records as filed in PubChem BioAssay.
SENP8 block-1: SENP8 protease inhibition; Q96LD8; purified SENP8, Z-RLRGG-aminoluciferin cleavage, luminescence; inhibition, % at 10 µM; actives 1.2% (n = 330,000); AID 2540; in the data active = inhibition above about 50%
SENP6 inh: SENP6 protease inhibition. Q9GZR1. actives 1.8% (n = 330,000). Recombinant SENP6 catalytic domain, aminoluciferin luminescence. AID 2599. inhibition, % at 10 µM;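 active = inhibition above about 50% at the single tested dose, limit read from the data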
SENP1 inh: SENP1 (human) catalytic domain inhibition; Q9P0U3; recombinant SENP1 catalytic domain, CyPet-SUMO1-YPet FRET cleavage; inhibition, % at 10 µM; actives 0.21% (n = 360,000); AID 624204;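 active = inhibition at least 30% at 10 µM, raw YFP signal under a set limit, fluorescence ratio 0.5 to 1.5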
Target sequence (Q9P0U3 419-644 limits assumed): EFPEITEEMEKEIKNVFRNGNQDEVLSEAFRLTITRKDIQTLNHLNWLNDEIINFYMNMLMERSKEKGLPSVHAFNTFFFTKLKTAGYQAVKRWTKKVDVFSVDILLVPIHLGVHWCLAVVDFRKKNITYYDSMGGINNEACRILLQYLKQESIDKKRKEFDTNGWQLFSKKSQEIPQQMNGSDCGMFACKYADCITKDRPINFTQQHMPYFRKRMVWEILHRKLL
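Material: hSENP1 catalytic domain, recombinant; medium: Tris pH 8 with BME, BSA, NP40 and catalase; compound: single concentration of 10 µM compound, 0.5% DMSO final; technique: FRET read of cyan and yellow fluorescence; timing: 50 min enzyme reaction, room temperature, light-protected; reagent: SFCypet-SUMO1-SFYpet substrate at 25 nM; control set: no-enzyme low, enzyme-DMSO high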
Platelet DG rel: modulates dense granule release in human platelets; actives 0.22% (n = 300,000); inhibition, %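 (compounds screened at 7.5 µM in platelet-rich plasma)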; human platelet-rich plasma, SFLLRN dense granule ATP release, luminescence;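 active = mean replicate score, as percent of positive control, at or above 50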
SENP8 block-2: SENP8 (human) protease inhibition. recombinant SENP8, Nedd8 substrate fluorescence. inhibition, % at 20 µM. actives 0.64% (n = 360,000). AID 602440; in the data active = inhibition mostly above about 40%, no sharp cut-off; inactive = mostly below about 27%
SENP7 block: SENP7 protease inhibition | Q9BQF6 | recombinant SENP7, Z-RLRGG-aminoluciferin luminescence, 40 min | AID 434973 | inhibition, % at 5 µM | actives 1.5% (n = 330,000);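 active = inhibition above about 50% at the single test dose, limit read from the data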
Target sequence (Q9BQF6 706-1050 limits assumed): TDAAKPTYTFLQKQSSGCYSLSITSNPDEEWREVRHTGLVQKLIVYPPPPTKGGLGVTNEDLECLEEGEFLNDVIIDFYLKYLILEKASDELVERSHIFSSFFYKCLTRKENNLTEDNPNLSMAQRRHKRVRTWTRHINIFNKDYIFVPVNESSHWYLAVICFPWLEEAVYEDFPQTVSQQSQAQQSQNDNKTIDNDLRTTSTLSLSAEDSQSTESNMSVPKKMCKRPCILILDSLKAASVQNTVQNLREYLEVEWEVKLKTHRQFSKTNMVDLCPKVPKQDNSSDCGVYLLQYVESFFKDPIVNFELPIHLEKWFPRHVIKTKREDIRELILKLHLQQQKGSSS
SENP8 confirm: confirmation of human SENP8 protease inhibitors; inhibition, % at 12.5 µM; actives 40% (n = 6,200); AID 488912; shares compounds with SENP7 block; Recombinant SENP8, Z-RLRGG-aminoluciferin luminescence, 60 min;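 active = mean inhibition across replicates above about 50%, limit read from the data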
SENP6 confirm: confirmation of human SENP6 protease inhibitors | shares compounds with SENP7 block | recombinant SENP6, Z-RLRGG-aminoluciferin luminescence | inhibition, % at 12.5 µM | actives 58% (n = 6,200)
SENP7 confirm: human SENP7 inhibition, confirmed | shares compounds with SENP7 block | recombinant SENP7, Z-RLRGG-aminoluciferin luminescence, 40 min | inhibition, % at 12.5 µM | actives 69% (n = 6,200)
Casp3 select: selectivity test for SENP inhibitors: human caspase-3 inhibition | purified caspase-3, Z-DEVD-aminoluciferin luminescence, 60 min | AID 488918 | actives 60% (n = 6,200) | inhibition, % at 12.5 µM | shares compounds with SENP7 block;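 active = mean inhibition above about 50%, limit read from the data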
Luc interf: counter-screen for SENP inhibitors: luminescence interference. shares compounds with SENP7 block. Pre-incubated SENP8/Z-RLRGG-aminoluciferin, luciferase luminescence interference. inhibition, % at 12.5 µM. actives 39% (n = 6,200);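 active = mean inhibition above about 50% when retested at one dose, limit read from the data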
Large screens that a line does not name were inactive (follow-up assays come after a bar, where shown). Shown are actives, neighbours in structure and some others; about 2.6% of the full set was active somewhere.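 The calls were made as follows, unless noted: active = mean inhibition above about 50% in the one-dose retest (limit read from the data); inactive = the rest.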

O=C(Nc1ccc2c(c1)OCCO2)c1ccc(Cl)c(Cl)c1	SENP8 block-1 59.1, SENP6 inh 76.7, SENP7 block 67.3 | SENP8 confirm 53.1 | SENP6 confirm 55.3 | SENP7 confirm 92.7 | Casp3 select 50.7 | Luc interf inactive
O=c1c2sc(-c3ccccc3)cc2nc2n1CCCCC2	SENP6 inh 54 | SENP8 confirm inactive | SENP6 confirm inactive | SENP7 confirm 74 | Casp3 select inactive | Luc interf 54
COc1ccccc1CCNC(=O)C1CCC(=O)N(Cc2cccc(F)c2)C1 (centres undefined)	none
CCCc1cc(=O)oc2cc(C)cc(OCC(=O)NCCN3CCOCC3)c12	none
CN(Cc1cc([N+](=O)[O-])c2cccnc2c1O)C1CCCCC1	none (no result: SENP1 inh, SENP8 block-2)
CC12CCC(=O)N1C(C(=O)NNC(=O)c1ccccc1F)CS2 (centres undefined)	none (no result: Platelet DG rel)
COc1cccc(NC(=O)CN(C)C(=O)CSCC(=O)Nc2ccc(C)cc2)c1	none (no result: Platelet DG rel)
COCCN(Cc1ccc(C)cc1)C(=O)[C@H]1O[C@@H](n2ccc(=O)[nH]c2=O)[C@H](O)[C@@H]1O	none (no result: SENP8 block-1, SENP6 inh, Platelet DG rel, SENP7 block)
O=C(/C=C\Nc1cccc(F)c1)c1cccs1	SENP8 block-1 88.8, SENP6 inh 94.4, SENP7 block 92.4 | SENP8 confirm 95.6 | SENP6 confirm 96.9 | SENP7 confirm 102.0 | Casp3 select 93.3 | Luc interf 94.8
COc1ccc(-c2cc3ncnc(Cl)c3s2)cc1	SENP8 block-1 83.7, SENP6 inh 83.4 | SENP8 confirm inactive | SENP6 confirm inactive | SENP7 confirm inactive | Casp3 select inactive | Luc interf inactive
COCCNC(=O)c1ccc2c3n(nc2c1)-c1ccccc1CO3	none
O=[N+]([O-])c1cccnc1NCCc1ccccc1	SENP8 block-1 81, SENP6 inh 95, SENP7 block 88 | SENP8 confirm inactive | SENP6 confirm 69 | SENP7 confirm 88 | Casp3 select 72 | Luc interf inactive
N/C(=N\OC(=O)c1ccco1)c1cccc(Br)c1	SENP8 block-1 52.2, SENP6 inh 78.3, SENP7 block 74.4 | SENP8 confirm 70.0 | SENP6 confirm 67.6 | SENP7 confirm 90.0 | Casp3 select 75.9 | Luc interf 67.2
COc1cccc(NC(=O)Nc2ccc3c(c2)CCC3)c1	SENP8 block-1 52, SENP6 inh 58, SENP7 block 67 | SENP8 confirm inactive | SENP6 confirm inactive | SENP7 confirm 83 | Luc interf inactive
Cc1cc(C)cc(NC2=C(N)C(=O)c3ccccc3C2=O)c1	SENP6 inh 70, SENP8 block-2 48 | SENP8 confirm inactive | SENP6 confirm inactive | SENP7 confirm inactive | Casp3 select inactive | Luc interf inactive
CC(=O)c1sc(NC(=O)c2ccc3c(c2)OCO3)nc1C	SENP8 block-1 70, SENP6 inh 80, SENP7 block 82 | SENP8 confirm 63 | SENP6 confirm 77 | SENP7 confirm 95 | Casp3 select 88 | Luc interf 77
Cc1nc(Cl)cc(N/N=C/c2ccc(O)cc2)n1	SENP8 block-1 89, SENP6 inh 87, SENP7 block 91 | SENP8 confirm 90 | SENP6 confirm 90 | SENP7 confirm 99 | Casp3 select 90 | Luc interf 87
CN(C)c1ccc(CNc2ncn[nH]2)cc1	none
Cc1ccccc1NC1=NC(=S)N(CC(N)=O)C12CCOC(C)(C)C2 (centres undefined)	none
O=C1N(c2ccccc2)C[C@@H]2C[C@@H](c3cccc4c3OCO4)N3CCC[C@@]123	none
O=C(Nc1cccs1)Nc1ccc(F)cc1F	none
COc1ccc2c(c1)c1nc3ccccc3nc1n2CC(=O)OC(C)C	none
COc1ccc(OC)c(C(=O)c2coc3ccc(O)c(CN(C)C)c23)c1	none
CC1(C)CCC(=O)N2CC[C@H]3C[C@H](OC(=O)Nc4ccccc4)C[C@@H]1[C@H]32	SENP8 block-1 56, SENP6 inh 69, SENP7 block 73 | SENP8 confirm inactive | SENP6 confirm 52 | SENP7 confirm 87 | Casp3 select 77 | Luc interf 69
c1ccc(CN2CCOCC2)cc1	SENP7 block 87 | SENP8 confirm inactive | SENP6 confirm inactive | SENP7 confirm inactive | Casp3 select inactive | Luc interf inactive
O=c1c2c3c(sc2nc2n1CCCCC2)CCCC3	SENP6 inh 62 | SENP8 confirm inactive | SENP6 confirm inactive | SENP7 confirm 57 | Casp3 select 56 | Luc interf inactive
COc1cccc(C2CC(=O)Nc3c2c(=O)[nH]c2ncnn32)c1 (centres undefined)	none
Cc1cc(OCC(=O)Nc2ccncc2)ccc1[N+](=O)[O-]	none
CCOC(=O)COn1c(-c2cccc(Cl)c2)nc2ccc([N+](=O)[O-])cc21	SENP8 block-1 87, SENP6 inh 94, SENP7 block 90 | SENP8 confirm 81 | SENP6 confirm 81 | SENP7 confirm 92 | Casp3 select 65 | Luc interf 69
Cc1cccc(C)c1OCc1cc(C(=O)N(Cc2c(C)nn(C)c2C)C2CC2)no1	none
CCOc1cc(/C=C2\C(=O)N(c3nc(-c4ccc(Br)cc4)cs3)N=C2c2ccccc2)ccc1O	SENP6 inh 51 | SENP8 confirm inactive | SENP6 confirm inactive | SENP7 confirm inactive | Casp3 select inactive | Luc interf inactive
COc1ccc(O)c(C2(O)C(=O)c3ccccc3C2=O)c1	none
CCc1cc(C(=O)NNC(=S)Nc2ccccc2C)cs1	SENP6 inh 59.9 | SENP8 confirm inactive | SENP6 confirm inactive | SENP7 confirm inactive | Casp3 select inactive | Luc interf inactive
COc1ccccc1/C=C1/C(=O)N(c2ccccc2)N=C1C	SENP7 block 60.0 | SENP8 confirm inactive | SENP6 confirm inactive | SENP7 confirm inactive | Casp3 select inactive | Luc interf inactive
CC1CCN(C(=O)CN(c2ccc3c(c2)OCO3)S(C)(=O)=O)CC1	none
COc1ccc(CN=C2Nc3ccccc3CS2)cc1	SENP8 block-1 80, SENP6 inh 92, SENP7 block 85 | SENP8 confirm 86 | SENP6 confirm 86 | SENP7 confirm 97 | Casp3 select 81 | Luc interf 88
